The results in this text go back to ChEMBL document CHEMBL3352550, “Discovery and optimization of 4,5-diarylisoxazoles as potent dual inhibitors of pyruvate dehydrogenase kinase and heat shock protein 90” (J Med Chem, 2014).

The source made the active and inactive calls. The calls are words filed in the database; no cut-off is given here.

Data set [1] deals with T1, Heat shock protein HSP90 (Homo sapiens, UniProt P07900+P08238). Put plainly: Inhibition of geldanamycin-BODIPY binding to full-length HSP90 (unknown origin) by fluorescence polarization based competition assay. It counts as protein assay. The procedure, abridged: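 Fluorescence polarization competition using full-length HSP90 and geldanamycin-BODIPY as probe.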
For orientation: Polarisation of emitted light reports the rotation of a fluorescent probe.

Data set [2] concerns the target T2, [Pyruvate dehydrogenase (acetyl-transferring)] kinase isozyme 1, mitochondrial (Homo sapiens, UniProt Q15118). Put plainly: Inhibition of recombinant PDHK1 (unknown origin) expressed in Escherichia coli at 10 uM incubated for 1 hr by ELISA. The procedure, abridged:
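Recombinant His6-SUMO-PDHK1 was expressed in E. coli and purified on nickel resin. It was used at 0.25 µg/well on immobilized PDHA1 substrate (0.5 µg/well) with 10 µM ATP in 50 mM HEPES, 10 mM MgCl2 and 1 mM EGTA. Compounds were screened at 10 µM and percent inhibition was recorded. Detection used anti-p-PDHA1(S293) for 1 h and HRP secondary antibody for 1 h, then o-phenylenediamine, read at OD490.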
(ELISA stands for enzyme-linked immunosorbent assay.)

Data set [3] concerns the target T2, [Pyruvate dehydrogenase (acetyl-transferring)] kinase isozyme 1, mitochondrial. Put plainly: Inhibition of recombinant PDHK1 (unknown origin) expressed in Escherichia coli incubated for 1 hr by ELISA.
The target in data set [4] is T1, Heat shock protein HSP90. Put plainly: Inhibition of HSP90 in human NCI-H1299 cells assessed as reduction in AKT protein levels at 10 uM incubated for 12 hrs by immunoblotting method. It counts as cell-based. An outline of the steps: (§1)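 NCI-H1299 cells were treated for 12 h and lysed in RIPA buffer with protease inhibitors. Equal protein was loaded per lane, run on a gel and transferred to nitrocellulose. Membranes were blocked in TBST with 3% BSA for 1 h at room temperature, then probed with primary antibody for 2 h and secondary antibody for 1 h, both at room temperature. Bands were detected by ECL.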
(In general: In western blotting, separated proteins are transferred to a membrane and probed.)

The target in data set [5] is T1, Heat shock protein HSP90. Put plainly: Inhibition of HSP90 in human NCI-H1299 cells assessed as reduction in c-MET protein levels at 10 uM incubated for 12 hrs by immunoblotting method. It counts as cell-based. The procedure, abridged: as §1
The target of data set [6] is T1, Heat shock protein HSP90. Put plainly: Inhibition of HSP90 in human NCI-H1299 cells assessed as increase in HSP70 protein levels at 10 uM incubated for 12 hrs by immunoblotting method. It counts as cell-based. The procedure, abridged:
as §1

The target in data set [7] is T1, Heat shock protein HSP90. In words: Inhibition of HSP90 in human NCI-H1299 cells assessed as reduction in HER2 protein levels at 10 uM incubated for 12 hrs by immunoblotting method. The data set is classed as cell-based. An outline of the steps:
as §1

Data set [8] can be described thus: Apparent permeability from apical to basolateral side in human Caco2 cells. To be noted: Caco-2.
Data set [9] can be described thus: Efflux ratio in human Caco2 cells. As to conditions: Caco-2.
A short description of data set [10]: Apparent permeability from basolateral to apical side in human Caco2 cells. To be noted: Caco-2.

T2 sequence (Q15118 whole entry): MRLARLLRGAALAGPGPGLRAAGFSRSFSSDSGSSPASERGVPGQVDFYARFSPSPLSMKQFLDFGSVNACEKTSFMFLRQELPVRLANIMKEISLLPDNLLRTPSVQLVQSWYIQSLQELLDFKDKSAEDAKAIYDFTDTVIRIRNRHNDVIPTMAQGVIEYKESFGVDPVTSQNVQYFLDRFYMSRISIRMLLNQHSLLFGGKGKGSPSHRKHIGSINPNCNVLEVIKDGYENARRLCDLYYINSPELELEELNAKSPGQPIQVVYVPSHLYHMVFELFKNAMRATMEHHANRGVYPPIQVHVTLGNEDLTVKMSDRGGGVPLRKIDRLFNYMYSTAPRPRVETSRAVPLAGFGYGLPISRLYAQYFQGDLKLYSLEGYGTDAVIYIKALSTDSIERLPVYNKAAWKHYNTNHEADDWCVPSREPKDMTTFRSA

In general, IC50 refers to the point on the concentration scale where inhibition reaches its midpoint. One may read the inhibition as the relative decrease from the control value, in per cent. With `COc1ccc(-c2c(/C=C/C(=O)N3CCN(c4ccc(Cl)c(Cl)c4)CC3)noc2-c2cc(Cl)c(O)cc2O)cc1`, the values for the IC50 in [1] and in [3] were 4232 nM and 4310 nM, respectively. The inhibition in data set [2] was over 50%.
On the same counts, the results for `COc1ccc(-c2c(/C=C/C(=O)N3CCN(c4cccc(OC)c4)CC3)noc2-c2cc(Cl)c(O)cc2O)cc1` are 718 nM, 491 nM and over 50%.
On the same counts, the results for `COc1ccc(N2CCN(C(=O)/C=C/c3noc(-c4cc(Cl)c(O)cc4O)c3-c3ccc(O)cc3)CC2)cc1` are 576 nM, 952 nM and over 50%.
On the same counts, the results for `O=C(/C=C/c1noc(-c2cc(Cl)c(O)cc2O)c1-c1ccc(O)cc1)N1CCN(c2ncccn2)CC1` are 338 nM, 521 nM and over 50%.
In the case of `COc1ccc(-c2c(C(=O)NC3CCN(Cc4ccncc4)CC3)noc2-c2cc(Cl)c(O)cc2O)cc1`, the IC50 in data set [1] turned out to be 15 nM; in data set [3] it was 59 nM. Moreover, the inhibition in data set [2] was over 50%.
On the same counts, the results for `COc1ccc(-c2c(/C=C/C(=O)N3CCN(c4ccc(OC)cc4)CC3)noc2-c2cc(Cl)c(O)cc2O)cc1` are 700 nM, 557 nM and over 50%.
On the same counts, the results for `O=C(/C=C/c1noc(-c2cc(Cl)c(O)cc2O)c1-c1ccc(O)cc1)N1CCN(c2cccc(C(F)(F)F)c2)CC1` are 1859 nM, 2950 nM and over 50%.
Consider `COc1ccc(-c2c(C(=O)NC3CCN(CC4CC4)CC3)noc2-c2cc(Cl)c(O)cc2O)cc1`, for which the results for the IC50 in data set [1] and in data set [3] were 39 nM and 28 nM, respectively. The inhibition result in data set [4], in data set [5], in data set [6] and in [7] was “Active” throughout. Besides, the inhibition in data set [2] was over 50%.
Consider `COc1ccc(-c2c(C(=O)NC3CCN(CC(C)C)CC3)noc2-c2cc(Cl)c(O)cc2O)cc1`, for which the IC50 amounted to 23 nM in [1] and 68 nM in data set [3]. For the same compound, the inhibition in data set [2] is over 50%.
On the same counts, the results for `O=C(/C=C/c1noc(-c2cc(Cl)c(O)cc2O)c1-c1ccc(O)cc1)N1CCN(c2ccccn2)CC1` are 357 nM, 878 nM and over 50%.
With `COc1ccc(-c2c(C(=O)NCc3ccc(Cl)cc3Cl)noc2-c2cc(Cl)c(O)cc2O)cc1`, the IC50 in data set [1] came out at 1600 nM; in data set [3], 610 nM. Moreover, the inhibition in data set [2] was over 50%.
On the same counts, the results for `COc1ccc(-c2c(C(=O)NC3CCN(Cc4ccc(Cl)cc4Cl)CC3)noc2-c2cc(Cl)c(O)cc2O)cc1` are 127 nM, 160 nM and over 50%.
On the same counts, the results for `COc1ccc(-c2c(C(=O)NC3CCN(S(C)(=O)=O)CC3)noc2-c2cc(Cl)c(O)cc2O)cc1` are 45 nM, 130 nM and over 50%.
Taken in the same sequence, the figures for `COc1ccc(-c2c(/C=C/C(=O)N3CCN(c4ccccc4OC)CC3)noc2-c2cc(Cl)c(O)cc2O)cc1` were 596 nM, 845 nM and over 50%.
With `CCNC(=O)N1CCC(NC(=O)c2noc(-c3cc(Cl)c(O)cc3O)c2-c2ccc(OC)cc2)CC1`, the IC50 in [1] is 20 nM; in data set [3], 150 nM. The inhibition in data set [2] was over 50%.
By Papp A→B is commonly meant how fast a substance crosses the layer from the apical side. By efflux ratio is commonly meant the permeability from basolateral to apical divided by that in the opposite direction, in the common usage. For orientation: Papp B→A means how fast a substance crosses the layer from the basolateral side. For the compound `COc1ccc(-c2c(/C=C/C(=O)N3CCN(c4ncccn4)CC3)noc2-c2cc(Cl)c(O)cc2O)cc1`, the Papp A→B in data set [8] came out at 6.9 ×10⁻⁶ cm/s. The half-maximal inhibitory concentration (IC50) is 208 nM in data set [1] and 1070 nM in data set [3]. In addition, the inhibition result in data set [4], in data set [5], in data set [6] and in data set [7] was “Active” each time. Moreover, the efflux ratio in data set [9] amounted to 0.74. The inhibition in data set [2] was over 50%. Also, the Papp B→A in [10] came out at 5.09 ×10⁻⁶ cm/s.
For the compound `COc1ccc(-c2c(C(=O)NC3CCN(Cc4ccccc4)CC3)noc2-c2cc(Cl)c(O)cc2O)cc1`, the IC50 amounted to 36 nM in data set [1] and 25 nM in data set [3]. Moreover, the inhibition entry in [4], in [5], in [6] and in [7] was “Active” each time. Further, the inhibition in [2] was over 50%.
Consider `COc1cccc(N2CCN(C(=O)/C=C/c3noc(-c4cc(Cl)c(O)cc4O)c3-c3ccc(O)cc3)CC2)c1`, for which, in [8], the Papp A→B came to 6.54 ×10⁻⁶ cm/s. For the same compound, the IC50 in [1] came to 666 nM; in data set [3] it was 776 nM. In addition, the inhibition result in data set [4], in data set [5], in data set [6] and in data set [7] was “Active” each time. In data set [9], the efflux ratio is 2.29. Moreover, in data set [2], the inhibition was over 50%. Moreover, the Papp B→A in [10] turned out to be 15 ×10⁻⁶ cm/s.
As for `COc1ccc(-c2c(C(=O)Nc3ccc(N(C)C)cc3)noc2-c2cc(Cl)c(O)cc2O)cc1`, the IC50 in [1] amounted to 91 nM; in [3], 380 nM. Moreover, the inhibition in data set [2] was over 50%.
Taken in the same sequence, the figures for `COc1ccc(-c2c(C(=O)N3CCC(Cc4ccccc4)CC3)noc2-c2cc(Cl)c(O)cc2O)cc1` were over 10000 nM, over 10000 nM and under 50%.
With `COc1ccc(-c2c(/C=C/C(=O)N3CCN(c4ccccc4)CC3)noc2-c2cc(Cl)c(O)cc2O)cc1`, the IC50 stood at 677 nM in [1] and 1920 nM in [3]. The inhibition in [2] is over 50%.
Regarding `COc1ccc(CN2CCC(NC(=O)c3noc(-c4cc(Cl)c(O)cc4O)c3-c3ccc(OC)cc3)CC2)cc1`, the Papp A→B in data set [8] came out at 0.962 ×10⁻⁶ cm/s. Moreover, the results for the IC50 in [1] and in [3] were 16 nM and 17 nM, respectively. Also, the inhibition result in data set [4], in data set [5], in data set [6] and in data set [7] was “Active” each time. In addition, the efflux ratio in [9] came out at 9.04. Also, the inhibition in [2] is over 50%. For the same compound, the Papp B→A in [10] was 8.7 ×10⁻⁶ cm/s.
In the case of `O=C(/C=C/c1noc(-c2cc(Cl)c(O)cc2O)c1-c1ccc(O)cc1)N1CCN(c2ccc(Cl)c(Cl)c2)CC1`, the IC50 in data set [1] came out at 3939 nM; in data set [3], 1420 nM. For the same compound, the inhibition in data set [2] was over 50%.
As for `COc1ccc(-c2c(/C=C/C(=O)N3CCN(c4cccc(C(F)(F)F)c4)CC3)noc2-c2cc(Cl)c(O)cc2O)cc1`, the results for the IC50 in data set [1] and in [3] were 2255 nM and 2370 nM, respectively. Besides, the inhibition in data set [2] was over 50%.
On the same counts, the results for `COc1ccc(-c2c(C(=O)Nc3ccncc3)noc2-c2cc(Cl)c(O)cc2O)cc1` are 154 nM, 580 nM and over 50%.
Taken in the same sequence, the figures for `COc1ccc(-c2c(/C=C/C(=O)N3CCN(c4ccccn4)CC3)noc2-c2cc(Cl)c(O)cc2O)cc1` were 215 nM, 1050 nM and over 50%.
Turning to `COc1ccc(-c2c(C(=O)NC3CCN(C(C)=O)CC3)noc2-c2cc(Cl)c(O)cc2O)cc1`, the IC50 in [1] was 25 nM; in data set [3] it was 210 nM. Also, the inhibition in data set [2] is over 50%.
